This is an account of results in ChEMBL document CHEMBL1129624, “10-substituted 11-oxygenated (R)-aporphines: synthesis, pharmacology, and modeling of 5-HT1A receptor interactions” (J Med Chem, 1996).

Assay [1] deals with T1, 5-hydroxytryptamine receptor 1A (Rattus norvegicus, UniProt P19327).
T1 sequence (P19327 whole entry): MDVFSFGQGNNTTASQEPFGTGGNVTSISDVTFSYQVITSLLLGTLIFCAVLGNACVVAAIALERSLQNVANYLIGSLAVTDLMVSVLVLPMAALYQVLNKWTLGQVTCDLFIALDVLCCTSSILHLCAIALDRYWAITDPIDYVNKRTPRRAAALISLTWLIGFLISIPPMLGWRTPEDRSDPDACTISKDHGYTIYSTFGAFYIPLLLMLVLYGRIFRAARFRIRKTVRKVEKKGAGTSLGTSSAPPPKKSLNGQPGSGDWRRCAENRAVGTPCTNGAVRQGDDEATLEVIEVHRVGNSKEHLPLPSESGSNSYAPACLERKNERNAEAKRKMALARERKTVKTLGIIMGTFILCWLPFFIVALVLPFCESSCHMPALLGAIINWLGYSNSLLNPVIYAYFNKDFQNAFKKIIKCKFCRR
The assay can be described thus: In vitro affinity at 5-hydroxytryptamine 1A receptor of rat hippocampus by [3H]8-OH-DPAT displacement. Format: tissue-based. Summed up: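 Incubation in 50 mM Tris–HCl pH 7.4 containing 2.0 mM CaCl2, 1.0 mM MgCl2, 1.0 mM MnCl2 and 5.7 mM ascorbic acid, 45 min at 37 °C. Nonspecific binding defined with 100 μM 5-HT·HCl. Otherwise run as in an earlier report.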

Assay [2] has as its target T2, D(1A) dopamine receptor (Rattus norvegicus, UniProt P18901). Briefly: In vitro affinity at Dopamine receptor D1 of rat striatum by [3H]SCH-23390 displacement. It counts as tissue-based.
The target of assay [3] is T3, D(2) dopamine receptor (Homo sapiens, UniProt P14416). Briefly: In vitro affinity at human cloned Dopamine receptor D2A by [3H]-raclopride displacement.
T3 sequence (P14416 whole entry): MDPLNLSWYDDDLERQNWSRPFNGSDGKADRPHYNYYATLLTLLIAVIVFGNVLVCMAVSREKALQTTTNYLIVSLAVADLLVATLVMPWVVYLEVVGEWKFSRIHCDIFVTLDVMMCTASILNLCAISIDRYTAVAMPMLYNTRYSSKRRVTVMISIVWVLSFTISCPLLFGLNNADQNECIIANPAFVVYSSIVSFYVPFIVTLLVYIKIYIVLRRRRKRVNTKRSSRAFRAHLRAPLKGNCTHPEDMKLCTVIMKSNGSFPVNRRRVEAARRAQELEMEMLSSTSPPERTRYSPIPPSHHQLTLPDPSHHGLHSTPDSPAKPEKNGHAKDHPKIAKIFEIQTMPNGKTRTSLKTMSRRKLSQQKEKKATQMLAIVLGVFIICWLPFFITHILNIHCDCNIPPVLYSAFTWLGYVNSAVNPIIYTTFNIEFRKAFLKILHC
In assay [4] the test system is Rattus norvegicus. The assay can be described thus: In vivo effect on 5-hydroxytryptophan (5-HTP) accumulation following decarboxylase inhibition was investigated on striatum of reserpine-pretreated rats. It counts as functional. Summed up:
(§1)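 Rats pretreated with reserpine (5 mg/kg sc) 18–20 h before. Single sc doses of test agent in saline, sometimes with a few drops of glacial HOAc. Decarboxylase then blocked with NSD1015 (117 mg/kg sc). DOPA and 5-HTP measured in dissected brain regions by HPLC with electrochemical detection. Values given as percent of saline controls, n = 2–4. Statistics by one-way ANOVA with Fisher's PLSD.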

Assay [5] concerns Rattus norvegicus. Briefly: In vivo effect on 5-hydroxytryptophan (5-HTP) accumulation following decarboxylase inhibition was tested on limbic forebrain of reserpine-pretreated rats. It counts as functional, Limbic system. Summed up: as §1
Assay [6] has as its system Rattus norvegicus. The assay can be described thus: In vivo effects of single doses on dihydroxyphenylalanine (DOPA) accumulation following decarboxylase inhibition was investigated on limbic forebrain of reserpine-pretreated rats. It counts as functional, Limbic system. In short, it runs like this: as §1
The subject of assay [7] is Rattus norvegicus. The assay can be described thus: In vivo effects on 5-hydroxytryptophan (5-HTP) accumulation following decarboxylase inhibition was tested on cortex of reserpine-pretreated rats. It counts as functional. In short, it runs like this: as §1
Assay [8] has as its system Rattus norvegicus. The assay can be described thus: In vivo effects on dihydroxyphenylalanine (DOPA) accumulation following decarboxylase inhibition was tested on cortex of reserpine-pretreated rats. Format: functional. Summed up: as §1
Assay [9] relates to Rattus norvegicus. The assay can be described thus: In vivo effects on dihydroxyphenylalanine (DOPA) accumulation following decarboxylase inhibition was tested on striatum of reserpine-pretreated rats. It counts as functional. Summed up:
as §1

Assay [10] has as its target T3, D(2) dopamine receptor. Briefly: In vitro affinity at human cloned Dopamine receptor D2A by [3H]raclopride displacement.
The target of assay [11] is T2, D(1A) dopamine receptor. Briefly: In vitro affinity at Dopamine receptor D1 of rat striatum by [3H]SCH-23,390 displacement. Format: tissue-based.
The subject of assay [12] is Rattus norvegicus. The assay can be described thus: In vivo effect on dihydroxyphenylalanine (DOPA) accumulation following decarboxylase inhibition was tested on cortex of reserpine-pretreated rats. It counts as functional. In short, it runs like this: as §1
Assay [13] concerns Rattus norvegicus. The assay can be described thus: In vivo effect on dihydroxyphenylalanine (DOPA) accumulation following decarboxylase inhibition was tested on striatum of reserpine-pretreated rats. Format: functional. Summed up:
as §1

Bounds are passed on as bounds.

T2 sequence (P18901 whole entry): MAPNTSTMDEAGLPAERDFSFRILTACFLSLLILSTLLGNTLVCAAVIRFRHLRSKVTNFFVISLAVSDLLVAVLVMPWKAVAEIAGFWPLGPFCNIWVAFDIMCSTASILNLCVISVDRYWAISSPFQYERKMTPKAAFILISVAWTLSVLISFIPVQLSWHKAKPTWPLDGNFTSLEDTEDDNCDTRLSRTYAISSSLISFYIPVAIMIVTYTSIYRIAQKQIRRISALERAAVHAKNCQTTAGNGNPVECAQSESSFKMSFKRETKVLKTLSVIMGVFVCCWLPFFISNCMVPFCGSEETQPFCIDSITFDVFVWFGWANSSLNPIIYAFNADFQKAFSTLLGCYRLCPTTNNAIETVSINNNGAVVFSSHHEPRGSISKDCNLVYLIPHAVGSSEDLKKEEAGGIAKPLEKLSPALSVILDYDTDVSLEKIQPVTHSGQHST

The Ki is a dissociation constant, usually derived from enzyme kinetics or from competition with a known ligand. For `CCc1ccc2c(c1O)-c1cccc3c1[C@@H](C2)N(C)CC3`, the Ki in [1] stood at 9.2 nM; at D(1A) dopamine receptor [2], 782 nM; on D(2) dopamine receptor [3] it was 2050 nM.

For the molecule `Cc1ccc2c(c1O)-c1cccc3c1[C@@H](C2)NCC3`, the results for the Ki (in assay [1]; at D(1A) dopamine receptor [2]; on D(2) dopamine receptor [3]) were 3.2 nM, 23800 nM and > 10000 nM, respectively. The Accumulation came out at 47 in the assay with Rattus norvegicus [4]; 37 in the assay with Rattus norvegicus [5]; 85 in the assay on Rattus norvegicus [6]; 40 in the assay with Rattus norvegicus [7]; 93 with Rattus norvegicus [8]; 78 in the assay on Rattus norvegicus [9].

Take `COc1c(C)ccc2c1-c1cccc3c1[C@@H](C2)NCC3`: the figures for the Ki (in [1]; on D(2) dopamine receptor [10]; on D(1A) dopamine receptor [11]) were 12.6 nM, 4710 nM and > 5000 nM, respectively.

Take `CCCN1CCc2cccc3c2[C@H]1Cc1ccc(C)c(OC)c1-3`: the Ki was 10.8 nM in assay [1], > 2000 nM on D(1A) dopamine receptor [2] and 238 nM at D(2) dopamine receptor [3].

Take `COc1c(-c2ccco2)ccc2c1-c1cccc3c1[C@@H](C2)N(C)CC3`: the Ki in assay [1] came out at 995 nM; at D(2) dopamine receptor [10], 582 nM; on D(1A) dopamine receptor [11], 14000 nM.

With `COc1c(C)ccc2c1-c1cccc3c1[C@@H](C2)N(Cc1ccccc1)CC3`, the Ki at D(2) dopamine receptor [10] and at D(1A) dopamine receptor [11] was > 5000 nM in each case.

As for `CN1CCc2cccc3c2[C@H]1Cc1ccc(-c2ccccc2)c(O)c1-3`, the figures for the Ki (in assay [1]; at D(1A) dopamine receptor [2]; on D(2) dopamine receptor [3]) were 1090 nM, 9400 nM and > 1000 nM, respectively.

For the molecule `CCCN1CCc2cccc3c2[C@H]1Cc1ccc(C)c(O)c1-3`, the Ki was 12.3 nM in assay [1], > 2000 nM at D(1A) dopamine receptor [2] and 249 nM at D(2) dopamine receptor [3]. Moreover, the Accumulation in the assay with Rattus norvegicus [4] was determined as 104; with Rattus norvegicus [5] it was 104; in the assay on Rattus norvegicus [6], 81; with Rattus norvegicus [7], 102; with Rattus norvegicus [8] it was 116; with Rattus norvegicus [9], 72.

`CCCN1CCc2cccc3c2[C@H]1Cc1ccc(OS(=O)(=O)C(F)(F)F)c(OC)c1-3`: the Ki was 3300 nM in assay [1], > 2000 nM on D(1A) dopamine receptor [2] and 403 nM on D(2) dopamine receptor [3].

Consider `COc1c(C(C)=O)ccc2c1-c1cccc3c1[C@@H](C2)N(C)CC3`, for which the Ki was found to be 150 nM in assay [1], 2980 nM at D(2) dopamine receptor [10] and 4820 nM on D(1A) dopamine receptor [11].

For `CC(=O)c1ccc2c(c1O)-c1cccc3c1[C@@H](C2)N(C)CC3`, the inhibition constant (Ki) at D(1A) dopamine receptor [2] came to 4620 nM; at D(2) dopamine receptor [3], 2760 nM.

Consider `CCc1ccc2c(c1OC)-c1cccc3c1[C@@H](C2)N(C)CC3`, for which the Ki in [1] turned out to be 17.5 nM; at D(1A) dopamine receptor [2], 1030 nM; at D(2) dopamine receptor [3] it was 411 nM.

As to `C=Cc1ccc2c(c1OC)-c1cccc3c1[C@@H](C2)N(C)CC3`, the Ki in [1] is 108 nM; at D(2) dopamine receptor [10], 1750 nM; on D(1A) dopamine receptor [11], 1440 nM.

For the molecule `COc1c(C)ccc2c1-c1cccc3c1[C@@H](C2)N(C)CC3`, the figures for the inhibition constant (Ki) (in [1]; on D(1A) dopamine receptor [2]; at D(2) dopamine receptor [3]) were 7.5 nM, 393 nM and 248 nM, respectively.

With `COc1c(C)ccc2c1-c1cccc3c1[C@@H](C2)N(C(C)C)CC3`, the figures for the Ki (in assay [1]; at D(1A) dopamine receptor [2]; at D(2) dopamine receptor [3]) were 640 nM, > 5000 nM and > 1000 nM, respectively.

Take `Cc1ccc2c(c1O)-c1cccc3c1[C@@H](C2)N(Cc1ccccc1)CC3`: the figures for the Ki (in assay [1]; at D(1A) dopamine receptor [2]; at D(2) dopamine receptor [3]) were 772 nM, > 5000 nM and > 1000 nM, respectively.

In the case of `COc1c(OS(=O)(=O)C(F)(F)F)ccc2c1-c1cccc3c1[C@@H](C2)N(C)CC3`, the Ki in assay [1] is 1620 nM; on D(1A) dopamine receptor [2] it was > 2000 nM; on D(2) dopamine receptor [3] it was 1040 nM.

As for `Cc1ccc2c(c1O)-c1cccc3c1[C@@H](C2)N(C(C)C)CC3`, the figures for the Ki (in assay [1]; at D(1A) dopamine receptor [2]; on D(2) dopamine receptor [3]) were 241 nM, > 10000 nM and > 1000 nM, respectively.

Consider `Cc1ccc2c(c1O)-c1cccc3c1[C@@H](C2)N(C)CC3`, for which the Accumulation was found to be 70 with Rattus norvegicus [4]; 58 in the assay on Rattus norvegicus [5]; 100 in the assay on Rattus norvegicus [12]; 90 in the assay with Rattus norvegicus [13]; 84 with Rattus norvegicus [6]; 72 in the assay on Rattus norvegicus [7].
